From PubChem BioAssay come the findings set out here.

Assay [1] is described as follows: Her2 expression decrease, cell viability multiplex – SKBR3 breast tumor cells, AlphaScreen, ATP viability, primary screen (AID 461).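 For Her2 level: lower value means less Her2 protein in the cells.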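 For viability: percent of carrier control wells set as 100% viability.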 Particulars: SKBR3 Her2 protein level, 18-24 h, measured here: SKBR3 viability, ATP luminescence, at 10 µM.
Assay [2] concerns the target Receptor tyrosine-protein kinase erbB-2 (Homo sapiens) (UniProt P04626). Described as above. Particulars: 18-24 h, at 10 µM, stronger effect = lower value.
Assay [3] can be described thus: reduced viability of SK-BR-3 breast cancer cells – cell-based, 24 h, human, pilot screen (AID 572;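 active = viability at or below 10% of carrier control in both of two separate runs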;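 note: compound exposure lasted between 18 and 24 h rather than exactly 24 h; 100% = carrier-treated control wells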). Particulars: SK-BR-3 viability, CellTiter-Glo luminescence, at 10 µM, stronger effect = lower value.
A short description of assay [4]: HUVEC growth inhibition – cell-based, human, primary screen (AID 575;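 active = viability at or below 30% in both replicate assays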;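 note: 100% = median of untreated cell wells with 0.1% DMSO on each plate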). Particulars: HUVEC proliferation, CellTiter-Glo luminescence, 72 h; at 10 µM; stronger effect = lower value. In short, it runs like this: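 Test system: primary human umbilical vein endothelial cells; medium: endothelial basal medium with 2% FBS plus growth supplements; dosing: 10 µM compound only; times: 72 h treatment at 37 °C; signal: CTG luminescence; read-out: % viability relative to median vehicle-well signal on each plate; control set: vehicle and MePR control wells; plate: 384-well, collagen-coated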
(Cellular ATP, detected with luciferase, serves as a proxy for viable cell number.)

Assay [5] is described as follows: H69AR cell proliferation blockers – human, duplicate replicates, primary screen (AID 580;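 active = viability at or under a set limit in both replicates, limit being median viability minus 3 SD, cut at about 48% in these data, passing the limit was not always enough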;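 note: 100% = mean luminescence of untreated wells and 0% = no signal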). Particulars: H69AR lung tumor cells viability, ATP luminescence, 72 h; at 10 µM; stronger effect = lower value.
Assay [6] in a line: MRP1 drug-resistance reversers in H69AR cells – cell-based, doxorubicin co-treatment, pilot screen (AID 601;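 active = viability loss from added drug above about 55%, and viability with drug at most 40%, in both replicates, limit read from the data, passing the limit was not always enough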). Particulars: CellTiter-Glo, 72 h, at 10 µM; for differential viability (reversal): stronger effect = higher value.
Assay [7] can be described thus: yeast transport mutant growth inhibition pilot in 384-well plates, post-Golgi transport modulator project (AID 636; in the data active = inhibition above about 31%). Particulars: absorbance 615 nm, about 18 h, stronger effect = higher value.
Assay [8] is described as follows: growth suppression of yeast trafficking mutant, preliminary HTS, modulators of trafficking downstream of Golgi apparatus project, 1536-format plate, OD 615 nm (AID 637; in the data active = inhibition above about 30%). Particulars: yeast transport mutant growth, absorbance 615 nm, 18 h; stronger effect = higher value.
[9] abbreviates: H69AR cells + 2 uM doxorubicin, measured here: viability with 2 uM doxorubicin, stronger effect = lower value.
[10] abbreviates: H69AR cells, compound alone cytotoxicity.

The structures appear in SMILES notation. Active and inactive are the calls of the source.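 Rule for the calls, unless noted: active = Her2 level under about 52% in both replicate screens, with viability over 70% of control (limit read from the data); inconclusive = Her2 under the limit in one screen only, or viability under 70%; inactive = Her2 level above the set limit.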

Chain of Receptor tyrosine-protein kinase erbB-2 (Homo sapiens) (P04626 whole entry, looked up): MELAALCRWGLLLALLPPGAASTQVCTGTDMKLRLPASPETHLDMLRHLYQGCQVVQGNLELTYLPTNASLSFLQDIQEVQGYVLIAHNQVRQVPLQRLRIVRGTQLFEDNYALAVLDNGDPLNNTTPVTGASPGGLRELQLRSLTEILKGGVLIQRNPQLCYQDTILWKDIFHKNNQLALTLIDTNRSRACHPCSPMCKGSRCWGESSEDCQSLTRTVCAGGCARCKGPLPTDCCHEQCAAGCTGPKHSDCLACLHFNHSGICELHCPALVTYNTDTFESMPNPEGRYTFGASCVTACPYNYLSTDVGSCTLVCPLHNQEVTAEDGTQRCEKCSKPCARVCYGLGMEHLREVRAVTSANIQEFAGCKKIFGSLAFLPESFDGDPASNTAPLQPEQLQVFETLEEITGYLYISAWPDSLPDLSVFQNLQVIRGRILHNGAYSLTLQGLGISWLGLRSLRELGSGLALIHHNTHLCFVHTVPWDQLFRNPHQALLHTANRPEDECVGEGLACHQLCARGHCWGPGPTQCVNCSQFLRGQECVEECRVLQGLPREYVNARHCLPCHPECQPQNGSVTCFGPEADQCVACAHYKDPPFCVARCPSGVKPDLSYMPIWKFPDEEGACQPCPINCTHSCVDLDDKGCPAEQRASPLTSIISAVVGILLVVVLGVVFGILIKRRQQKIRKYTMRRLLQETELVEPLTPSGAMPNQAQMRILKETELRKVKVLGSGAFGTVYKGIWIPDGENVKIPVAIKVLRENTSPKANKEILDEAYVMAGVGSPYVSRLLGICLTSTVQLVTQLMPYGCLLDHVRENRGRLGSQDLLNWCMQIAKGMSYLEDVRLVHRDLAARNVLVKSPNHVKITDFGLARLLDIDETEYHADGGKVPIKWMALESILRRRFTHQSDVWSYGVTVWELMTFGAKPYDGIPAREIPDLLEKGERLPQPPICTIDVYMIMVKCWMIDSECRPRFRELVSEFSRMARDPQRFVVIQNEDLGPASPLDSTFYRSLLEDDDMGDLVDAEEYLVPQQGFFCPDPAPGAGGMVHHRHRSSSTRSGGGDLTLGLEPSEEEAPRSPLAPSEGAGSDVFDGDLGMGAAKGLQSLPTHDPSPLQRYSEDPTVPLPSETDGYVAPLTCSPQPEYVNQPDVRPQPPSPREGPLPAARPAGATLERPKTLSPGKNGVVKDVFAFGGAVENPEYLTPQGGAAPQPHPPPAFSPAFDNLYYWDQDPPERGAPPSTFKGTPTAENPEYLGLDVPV

On to `CCOc1cc(C2/C(=C(/O)c3ccc(OC(C)C)cc3)C(=O)C(=O)N2CCCOC)ccc1O` (stereo not given), for which the viability (usually a read-out of living cells in per cent, often relative to untreated cells) in assay [1] is 91.5%; in assay [3], 91.5% (inactive); in assay [4], 103% (inactive); in assay [5] it was 99.1% (inactive); in assay [6] (setting [9]), 97.4%; in assay [6] (setting [10]), 99.1%. The Her2 level in assay [2] is 83.5% (inactive). The differential viability (reversal) in assay [6] (H69AR cells + 2 uM doxorubicin) was 1.7% (inactive). Further, the values for the inhibition in assay [7] and in assay [8] were 1.82% (inactive) and 3.17% (inactive), respectively.

Take `Cc1cc(=O)[nH]c(SCC(=O)NCc2ccco2)n1`: the viability is 95% in assay [1]; 95% (inactive) in assay [3]; 88.6% (inactive) in assay [4]; 94.6% (inactive) in assay [5]; 100% in assay [6] (setting [9]); 94.6% in assay [6] (setting [10]). The Her2 level in assay [2] was 106% (inactive). In addition, the differential viability (reversal) in assay [6] (H69AR cells + 2 uM doxorubicin) is -5.85% (inactive). Also, the values for the inhibition in assay [7] and in assay [8] were -5.48% (inactive) and -2.38% (inactive), respectively.

As to `CCCCN(CCCNC(=O)C1CCN(S(=O)(=O)CC)CC1)c1ccccc1`, the viability was 87% in assay [1]; 87% (inactive) in assay [3]; 97.3% (inactive) in assay [4]; 96.6% (inactive) in assay [5]; 98.2% in assay [6] (setting [9]); 96.6% in assay [6] (setting [10]). Besides, in assay [2], the Her2 level is 89.5% (inactive). Besides, the differential viability (reversal) in assay [6] (H69AR cells + 2 uM doxorubicin) is -1.6% (inactive). The inhibition – broadly, the change of the read-out against control, counted positive when it falls – in assay [7] is -2.89% (inactive); in assay [8], -6.83% (inactive).

Take `CCOC(=O)COc1ccc(S(=O)(=O)N2CCc3ccccc3C2)cc1`: the viability in assay [1] is 111%; in assay [3], 111% (inactive); in assay [4] it was 9.96% (active); in assay [5], 96.7% (inactive); in assay [6] (setting [9]) it was 83%; in assay [6] (setting [10]), 96.7%. Also, in assay [2], the Her2 level is 102% (inactive). Moreover, the differential viability (reversal) in assay [6] (H69AR cells + 2 uM doxorubicin) was 13.7% (inactive). Also, the inhibition in assay [7] is -1.97% (inactive); in assay [8], 0.65% (inactive).

Turning to `Cc1ccccc1OCc1nnc(SCC(=O)NCc2ccccc2)n1C`, the viability in assay [1] is 96%; in assay [3], 96% (inactive); in assay [4], 88.4% (inactive); in assay [5] it was 104% (inactive); in assay [6] (setting [9]) it was 95.2%; in assay [6] (setting [10]), 104%. Also, the Her2 level in assay [2] was 84.5% (inactive). In addition, the differential viability (reversal) in assay [6] (H69AR cells + 2 uM doxorubicin) is 8.75% (inactive). In addition, the figures for the inhibition in assay [7] and in assay [8] were -4.66% (inactive) and -3.02% (inactive), respectively.

With `COC(=O)c1nc(N)sc1-c1ccccc1`, the viability was 96% in assay [1]; 96% (inactive) in assay [3]; 95.1% (inactive) in assay [4]; 93.3% (inactive) in assay [5]; 80% in assay [6] (setting [9]); 93.3% in assay [6] (setting [10]). Besides, in assay [2], the Her2 level is 93% (inactive). Further, the differential viability (reversal) in assay [6] (H69AR cells + 2 uM doxorubicin) was 13.3% (inactive). In addition, the inhibition is -6.13% (inactive) in assay [7] and 1.43% (inactive) in assay [8].

For the molecule `COc1ccccc1N1CCN(C/C(O)=C(\C#N)c2nc(-c3ccccc3)cs2)CC1`, the viability in assay [1] was 94%; in assay [3], 94% (inactive); in assay [4], 84.1% (inactive); in assay [5], 90.8% (inactive); in assay [6] (setting [9]) it was 97.2%; in assay [6] (setting [10]), 90.8%. Also, the Her2 level in assay [2] is 108% (inactive). Also, the differential viability (reversal) in assay [6] (H69AR cells + 2 uM doxorubicin) is -6.43% (inactive). Moreover, the figures for the inhibition in assay [7] and in assay [8] were 0.55% (inactive) and 12.5% (inactive), respectively.

As for `CCn1c(CCC(=O)Nc2nc3c(s2)CCCC3)nc2cc(S(=O)(=O)N(C)C)ccc21`, the viability is 89.5% in assay [1]; 89.5% (inactive) in assay [3]; 59.9% (inactive) in assay [4]; 85.4% (inactive) in assay [5]; 66.7% in assay [6] (setting [9]); 85.4% in assay [6] (setting [10]). Moreover, the Her2 level in assay [2] is 80% (inactive). Also, the differential viability (reversal) in assay [6] (H69AR cells + 2 uM doxorubicin) is 18.7% (inactive). Further, the figures for the inhibition in assay [7] and in assay [8] were 5.27% (inactive) and -3.11% (inactive), respectively.

Take `CCC(C(=O)Nc1ncccn1)(C(F)(F)F)C(F)(F)F`: the viability was 86.5% in assay [1]; 86.5% (inactive) in assay [3]; 95.7% (inactive) in assay [4]; 103% (inactive) in assay [5]; 94.6% in assay [6] (setting [9]); 103% in assay [6] (setting [10]). Besides, the Her2 level in assay [2] is 99% (inactive). In addition, the differential viability (reversal) in assay [6] (H69AR cells + 2 uM doxorubicin) is 8.62% (inactive). Moreover, the inhibition in assay [7] is 0.27% (inactive); in assay [8] it was 0.82% (inactive).

In the case of `O=C1COc2ccc(C(=O)COC(=O)CCc3ccc(S(=O)(=O)N4CCOCC4)cc3)cc2N1`, the viability was 105% in assay [1]; 105% (inactive) in assay [3]; 80.3% (inactive) in assay [4]; 79% (inactive) in assay [5]; 89.4% in assay [6] (setting [9]); 79% in assay [6] (setting [10]). Besides, the Her2 level in assay [2] was 98% (inactive). The differential viability (reversal) in assay [6] (H69AR cells + 2 uM doxorubicin) is -10.4% (inactive). The results for the inhibition in assay [7] and in assay [8] were 2.69% (inactive) and 1.67% (inactive), respectively.

Consider `CSC(=O)CC(=O)NC(=O)c1ccccc1`, for which the viability in assay [1] is 102%; in assay [3], 102% (inactive); in assay [4] it was 108% (inactive); in assay [5] it was 97.9% (inactive); in assay [6] (setting [9]), 104%; in assay [6] (setting [10]), 97.9%. Besides, the Her2 level in assay [2] is 97% (inactive). The differential viability (reversal) in assay [6] (H69AR cells + 2 uM doxorubicin) was -5.79% (inactive). The inhibition was -1.05% (inactive) in assay [7] and 5.74% (inactive) in assay [8].

As to `CCOC(=O)C1CCN(C(=O)Nc2ccc3snnc3c2)CC1`, the viability in assay [1] is 96.5%; in assay [3], 96.5% (inactive); in assay [4] it was 92.2% (inactive); in assay [5], 94.9% (inactive); in assay [6] (setting [9]), 89%; in assay [6] (setting [10]), 94.9%. The Her2 level in assay [2] was 88.5% (inactive). Further, the differential viability (reversal) in assay [6] (H69AR cells + 2 uM doxorubicin) is 5.87% (inactive). The inhibition in assay [7] was -6.08% (inactive); in assay [8], -0.67% (inactive).

Regarding `CCOC(=O)C1CCCN(Cc2nc(N)nc(Nc3ccccc3)n2)C1` (stereo not given), the viability in assay [1] is 100%; in assay [3], 100% (inactive); in assay [4], 92.8% (inactive); in assay [5], 91.1% (inactive); in assay [6] (setting [9]), 85.5%; in assay [6] (setting [10]) it was 91.1%. Besides, in assay [2], the Her2 level is 87% (inactive). Besides, in assay [6] (H69AR cells + 2 uM doxorubicin), the differential viability (reversal) was 5.62% (inactive). In addition, the values for the inhibition in assay [7] and in assay [8] were 1.05% (inactive) and 0.32% (inactive), respectively.

As for `C=CCSc1nc2c(c(=O)[nH]c(=O)n2C)n1CC`, the viability in assay [1] was 78.5%; in assay [3] it was 78.5% (inactive); in assay [4] it was 85.7% (inactive); in assay [5], 93.2% (inactive); in assay [6] (setting [9]), 85.3%; in assay [6] (setting [10]) it was 93.2%. For the same molecule, the Her2 level in assay [2] is 74% (inactive). In assay [6] (H69AR cells + 2 uM doxorubicin), the differential viability (reversal) was 7.82% (inactive). Further, the inhibition in assay [7] was -5.54% (inactive); in assay [8], -3.11% (inactive).
